Source: PubChem BioAssay (several laboratories)
CSN deneddyl inh = inhibitors of CSN-mediated cullin deneddylation, primary screen, biochemical, fluorescence polarization, uHTS. inhibition, % at 12.5 µM. actives 0.38% (n = 360,000). COP9 signalosome complex subunit 5 (Homo sapiens), Q92905. Purified CSN, SCF-Nedd8-OG deneddylation;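 active means pattern-corrected inhibition above about 35%, with an unprinted fluorescence ratio check between 0.5 and 1.5, limit read from the data, passing the limit was not always enough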;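 further: 0% = enzyme with substrate and 100% = substrate without enzyme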
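Assay system: purified human Csn5 enzyme expressed in HEK293T cells; Input: 0.24 nM Csn5 enzyme, final concentration; Reagent: 10 nM SCFSkp2-Nedd8OG; Compound dosing: 12.5 µM single point; Times: reaction 90 min, room temperature; Technique: fluorescence polarization readout.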
Rtt109 Vps75 = inhibitors of C. albicans Rtt109/Vps75 HAT, primary screen, biochemical, ThioGlo CoA-SH fluorescence, plate reader | Histone acetyltransferase RTT109 (Candida albicans (strain SC5314 / ATCC MYA-2876)), … | purified Rtt109/Vps75, 4 h | inhibition, % at 34.9 µM | actives 0.16% (n = 330,000) | AID 540336, 2011;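 active means inhibition of at least 50% in every replicate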
HNF4A DNA FP = change in binding of human HNF4A to DNA, primary screen, biochemical, fluorescence polarization, FITC-DNA; Hepatocyte nuclear factor 4-alpha (Homo sapiens), P41235; 1 h; activity change, % at 10 µM; actives 0.3% (n = 360,000); AID 1224865, 2016; in the data active means activity change above about 30%, passing the limit was not always enough
TPT1 inhibitor = Candida albicans TPT1 enzyme inhibitors, primary screen, biochemical, fluorescence polarization | tRNA 2'-phosphotransferase TPT1 (Candida albicans SC5314) | recombinant caTPT1, FP RNA substrate dephosphorylation | inhibition, % at 5 µM | actives 0.81% (n = 300,000) | AID 1962, 2009;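 active means inhibition above the mean of all tested compounds plus 3 SD, set per screening campaign, cut at about 24% in these data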;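 further: plate controls were DMSO alone for no effect and ferristatin control at 100 nM for full effect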
caTPT1 confirm = Candida albicans TPT1 inhibitors, confirmation, biochemical, fluorescence polarization, triplicate | AID 2149, 2009 | actives 74% (n = 2,400) | shares compounds with TPT1 inhibitor | inhibition, % at 5 µM | recombinant caTPT1, RNase T1 coupled;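 active means inhibition above the primary screen limit, the mean inhibition of all tested compounds plus 3 SD, cut at about 25% in these data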
RNase T1 inh = RNase T1 inhibitors, counter-screen for TPT1 inhibitor project, biochemical, fluorescence polarization | shares compounds with TPT1 inhibitor | RNase T1 cleavage, 1536-well | inhibition, % at 5 µM | actives 83% (n = 2,400) | AID 2153, 2009;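 active means inhibition above the solvent-only control well mean plus 3 SD, limit set per screening run, cut at about 23% in these data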;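 further: plate controls were DMSO wells with enzyme for no effect and wells without RNase T1 for full effect; inhibitors block cleavage so intact labeled substrate keeps polarization high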
CSN5 deneddyl = Csn5 deneddylation inhibitors, confirmation, biochemical, fluorescence polarization, single concentration, SCF-Nedd8OG substrate; shares compounds with CSN deneddyl inh; Csn5 deneddylation of SCF-Nedd8OG, 90 min; inhibition, % at 16.6 µM; actives 62% (n = 540); AID 720654, 2013; in the data active means inhibition above about 50%;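 further: 0% = DMSO with enzyme and 100% = no enzyme wells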
MMP2 cntr CSN = MMP-2 protease inhibition counter-screen, confirmation, counter-screen for CSN deneddylation inhibitor project, biochemical, fluorescence, single concentration; shares compounds with CSN deneddyl inh; recombinant MMP-2, FRET substrate fluorescence, 60 min; inhibition, % at 16.6 µM; actives 33% (n = 540);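 active means corrected plate-normalized z-score of 5 or more, or -5 or less, or inhibition of 15% or more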;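 further: plate controls were DMSO wells with enzyme for no effect and buffer wells lacking MMP-2 for full effect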
Thrombin cntr = thrombin (bovine) inhibition, counter-screen for CSN hits. actives 49% (n = 540). bovine thrombin cleavage of Ub4-pepOG, fluorescence polarization. shares compounds with CSN deneddyl inh. inhibition, % at 16.6 µM;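 active means inhibition at or above a set limit, with a fluorescence interference ratio between 0.5 and a set maximum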
Target sequence (P00735 whole entry, looked up): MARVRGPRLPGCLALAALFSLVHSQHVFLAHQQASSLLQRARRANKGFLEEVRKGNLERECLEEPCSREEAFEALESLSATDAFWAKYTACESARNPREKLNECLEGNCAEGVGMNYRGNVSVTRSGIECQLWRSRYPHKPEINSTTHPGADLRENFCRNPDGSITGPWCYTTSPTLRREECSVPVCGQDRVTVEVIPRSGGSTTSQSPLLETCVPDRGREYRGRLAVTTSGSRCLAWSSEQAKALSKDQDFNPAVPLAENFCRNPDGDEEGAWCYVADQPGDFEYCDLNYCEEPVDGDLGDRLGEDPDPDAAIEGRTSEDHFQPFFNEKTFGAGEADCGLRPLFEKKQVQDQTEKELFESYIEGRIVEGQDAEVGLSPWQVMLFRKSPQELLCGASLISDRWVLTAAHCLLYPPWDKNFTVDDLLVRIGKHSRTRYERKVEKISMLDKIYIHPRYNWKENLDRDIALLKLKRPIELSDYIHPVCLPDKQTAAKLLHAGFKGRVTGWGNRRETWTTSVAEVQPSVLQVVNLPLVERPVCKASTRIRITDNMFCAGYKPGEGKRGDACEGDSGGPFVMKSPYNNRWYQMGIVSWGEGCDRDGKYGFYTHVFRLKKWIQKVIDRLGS
HNF4a DNA conf = change in HNF4A binding to DNA, retest, confirmation, biochemical, fluorescence polarization, FITC-DNA | shares compounds with HNF4A DNA FP | 1 h | activity change, % at 12.5 µM | actives 99% (n = 210) | AID 1224897, 2016; call rule not given here
Numbers without * were called inactive; / = not tested or not shown. Shown are actives, neighbours in structure and some others; about 1.2% of the full set was active somewhere.

SMILES | CSN deneddyl inh | Rtt109 Vps75 | HNF4A DNA FP | TPT1 inhibitor | caTPT1 confirm | RNase T1 inh | HNF4a DNA conf | others
C=CCSc1nnc(C)c(/C=C/Nc2ccc(Cl)cc2)n1 | -1.0 | -3.6 | 50.8* | 154.8* | 132.8* | 128.8* | 38.4*
O=C(Cc1ccc(Cl)cc1)NNC(=O)c1ccco1 | -2.1 | -6.1 | -2.4 | 1.9 | / | / | /
O=C1/C(=C/c2cccs2)Sc2ccccc21 | 5.2 | 46.0 | 0.7 | 23.6 | / | / | /
CCCc1nc2c(=O)n(C)c(=O)nc-2n(C)n1 | 76.4* | -5.6 | 157.2* | / | / | / | / | CSN5 deneddyl=-10.3;MMP2 cntr CSN=4.6;Thrombin cntr=-27.9
Oc1ccc(/C=C/c2ccc3cccc(O)c3n2)cc1Br | 33.3 | -11.2 | 43.8* | 48.5* | 63.3* | 69.6* | 75.5*
CCc1nc2ccc(C(=O)Nc3cccc(NS(C)(=O)=O)c3)cn2c1N(CC)CCOC | -2.0 | / | 2.7 | / | / | / | /
O=C(NCc1ccccc1)C1CC(=O)N(c2ccc(OCC(=O)N3CCOCC3)cc2)C1 (centres undefined) | 0.4 | -1.4 | -1.2 | -2.3 | / | / | /
O=C1/C(=C/c2cccs2)CCC/C1=C\c1cccs1 | 43.3* | -0.5 | 12.1 | 11.2 | / | / | / | CSN5 deneddyl=92.2*;MMP2 cntr CSN=-3.8;Thrombin cntr=4.8
CC1=C(C(=O)N(C)C)CC(CC(=O)NC(c2ccccc2)c2ccccc2)C(=O)N1Cc1ccc(C(C)(C)C)cc1 (centres undefined) | 3.8 | / | -6.5 | / | / | / | /
COc1cccc(CN2CC(C(=O)NCCN3CCOC3=O)CCC2=O)c1 (centres undefined) | 1.4 | -2.9 | 6.0 | -4.1 | / | / | /
CCOC(=O)C1=C(O)/C(=C\c2cccs2)N=C1C | -3.9 | -0.3 | 0.3 | 0.9 | / | / | /
Cc1cc(=O)oc2c(CN3CCCC3)c(O)c(Cl)cc12 | -2.5 | -12.0 | -3.4 | -8.5 | / | / | /
Cc1onc(-c2ccccc2)c1C(=O)Nc1sc2c(c1C#N)CCC2 | 20.2 | 19.2 | 12.9 | 17.5 | / | / | /
O=c1c2ccccc2c(/C=N/c2nnc(Cc3ccccc3)s2)c(O)n1-c1ccc(Cl)cn1 | 41.4* | 11.5 | 86.4* | 25.1* | 153.8* | 146.2* | 94.8*
O=C(O)c1ccc(N=Nc2c(-c3ccccc3)[nH]oc2=O)cc1 | 4.1 | -0.6 | -4.6 | -5.0 | / | / | /
COc1cc([C@@H]2[C@H]3CNCC=C3C(C#N)=C(N)C2(C#N)C#N)ccc1OC(C)C | 17.2 | 7.1 | 48.1* | 34.3* | 24.2* | 35.6* | 56.4*
CC(=O)Nc1ccc(NC(=O)COC(=O)C2CCCCC2)cc1 | -2.5 | -0.4 | -0.1 | / | / | / | /
O=C(N/N=C/c1cc(Br)c(Br)o1)c1ccc2c(c1)OCCO2 | 40.1* | -9.6 | -8.0 | 14.9 | / | / | / | CSN5 deneddyl=65.9*;MMP2 cntr CSN=12.6;Thrombin cntr=0.0
Cc1onc(-c2ccccc2)c1C(=O)Nc1sccc1C#N | 11.8 | -1.5 | 43.8* | 83.3* | 90.8* | 98.9* | 65.1*
CC1(C(=O)NS(=O)(=O)Cc2cccc(Cl)c2)CCN1C(=O)CC1CCCC1 (centres undefined) | -1.6 | / | 4.5 | / | / | / | /
